Measured values from ChEMBL document CHEMBL4425127 (J Med Chem, 2016).
pEC50, pIC50, pKd: −log10 of the molar value. The source made the active and inactive calls. The calls are words filed in the database; no cut-off is given here.

Tests used:
[1] = Inhibition of recombinant Influenza A virus (A/Anhui/1/2013(H7N9)) Neuraminidase N9 expressed in baculovirus infected insect cells using 4-MU-NANA as substrate preincubated for 30 mins followed by substrate addition by microplate reader analysis
Outline: (§1)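 Purified recombinant NA, with activity pre-set to roughly 10–50 nM in PBS, preincubated with serial 5-fold inhibitor dilutions in PBS (top 1 mM) at 37 °C for 30 min. MUNANA solution (167 μM, PBS) then added. Fluorescence read at ex 355/em 460 nm.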

[2] = Aqueous solubility of compound; type: physicochemical; details: buffer
[3] = Binding affinity to recombinant Influenza A virus (A/Moscow/10/99(H3N2)) Neuraminidase N2 expressed in baculovirus infected insect cells measured up to 400 sec by surface plasmon resonance analysis; design: species or system Influenza A virus (A/Moscow/10/1999(H3N2))
Outline: (§2)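 NA covalently immobilised on CM5 chip by amine coupling. Analyte passed over at several concentrations in running buffer. BSA served as negative control protein. Constants from a steady-state affinity model; triplicate experiments.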

[4] = Inhibition of recombinant Influenza A virus (A/Moscow/10/99(H3N2)) Neuraminidase N2 expressed in baculovirus infected insect cells using 4-MU-NANA as substrate preincubated for 30 mins followed by substrate addition by microplate reader analysis; design: species or system Influenza A virus (A/Moscow/10/1999(H3N2)); outline: as §1
MDCK = experiment: Cytotoxicity against MDCK cells assessed as reduction in cell viability after 72 hrs by MTT assay; type: cell-based, Canis lupus familiaris; details: dog
[5] = Half life in Sprague-Dawley rat at 6 umol/kg, iv by HPLC analysis; type: ADME, organism-based; details: in vivo
Outline: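 Rats (n = 5) received a single tail-vein injection in physiological saline. Plasma levels measured by HPLC, using a reversed-phase C18 gradient with ammonium-containing aqueous/acetonitrile eluents over 5 min at 0.6 mL/min.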

Influenza A virus H3N2 [6] = experiment: Antiviral activity against Influenza A virus (A/Moscow/10/99(H3N2)) expressing A/Puerto Rico/8/34(H1N1) genes infected in MDCK cells assessed as reduction in viral replication after 72 hrs by hemagglutination test; type: functional, organism-based, A/Moscow/10/1999(H3N2); details: for pEC50: Influenza A virus, A/Moscow/10/1999(H3N2), MDCK, 72 h, read-out: EC50
[7] = molecular target: Neuraminidase (Influenza A virus (A/Memphis/1/1971(H3N2))) (UniProt P03471); experiment: Binding affinity to recombinant Influenza A virus (A/Moscow/10/99(H3N2)) Neuraminidase N2 expressed in baculovirus infected insect cells at 100 to 1000 nM measured up to 160 sec by surface plasmon resonance analysis; outline: as §2
Chain of Neuraminidase (Influenza A virus (A/Memphis/1/1971(H3N2))) (P03471 whole entry): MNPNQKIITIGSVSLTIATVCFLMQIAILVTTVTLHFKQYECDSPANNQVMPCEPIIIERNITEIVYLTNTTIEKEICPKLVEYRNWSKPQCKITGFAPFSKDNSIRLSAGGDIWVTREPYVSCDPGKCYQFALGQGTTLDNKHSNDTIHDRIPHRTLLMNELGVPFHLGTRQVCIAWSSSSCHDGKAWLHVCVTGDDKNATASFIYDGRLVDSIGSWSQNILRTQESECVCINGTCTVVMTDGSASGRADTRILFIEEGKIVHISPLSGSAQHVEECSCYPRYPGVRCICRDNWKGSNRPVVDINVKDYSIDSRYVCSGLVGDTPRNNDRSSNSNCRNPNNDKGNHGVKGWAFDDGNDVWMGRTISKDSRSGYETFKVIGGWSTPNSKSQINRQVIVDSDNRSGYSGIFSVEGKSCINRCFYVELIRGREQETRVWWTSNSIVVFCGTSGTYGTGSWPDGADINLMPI

Influenza A virus [8] = experiment: (§3) Antiviral activity against Influenza A virus (A/Puerto Rico/8/34(H1N1)) infected in Balb/c mouse assessed as protection against lethal virus challenge by measuring mouse survival at 20 mg/kg administered intranasally as single dose at 2 hrs post infection measured up to 14 days post treatment relative to control; type: functional, A/Puerto Rico/8/1934(H1N1)
Outline: (§4)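 BALB/c mice (6 per group) inoculated intranasally under anaesthesia with 10^5 pfu in 40 μL PBS. Inhibitor given intranasally in 40 μL PBS, either daily for 7 days from day 1 or once at 2 h pi; PBS-treated infected and uninfected controls. Weight and survival followed for 14 days; death counted at 25% weight loss or moribund. Mantel–Cox test.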

Influenza A virus [9] = experiment: Antiviral activity against Influenza A virus (A/Puerto Rico/8/34(H1N1)) infected in Balb/c mouse assessed as immune cell infiltration in lungs at 5 mg/kg qd administered intranasally for 7 days starting from 1 day post infection by hematoxylin and eosin staining based microscopic analysis; type: functional, organism-based; details: A/Puerto Rico/8/1934(H1N1)
Influenza A virus [10] = experiment: (§5) Antiviral activity against Influenza A virus (A/Puerto Rico/8/34(H1N1)) infected in Balb/c mouse assessed as respiratory epithelium desquamation at 20 mg/kg qd administered intranasally as single dose at 2 hrs post infection measured after 7 days post infection by hematoxylin and eosin staining based microscopic analysis; type: functional, organism-based; details: A/Puerto Rico/8/1934(H1N1)
Influenza A virus [11] = experiment: Antiviral activity against Influenza A virus (A/Puerto Rico/8/34(H1N1)) assessed as decrease in lung lesions at 10 mg/kg qd administered intranasally for 7 days starting from 1 day post infection by hematoxylin and eosin staining based microscopic analysis; type: functional, organism-based; details: A/Puerto Rico/8/1934(H1N1)
Influenza A virus [12] = experiment: as §3, with “body weight” for “mouse survival”; type: functional, A/Puerto Rico/8/1934(H1N1); outline: as §4
Influenza A virus [13] = experiment: Antiviral activity against Influenza A virus (A/Puerto Rico/8/34(H1N1)) infected in Balb/c mouse assessed as respiratory epithelium desquamation at 5 mg/kg qd administered intranasally for 7 days starting from 1 day post infection by hematoxylin and eosin staining based microscopic analysis; type: functional, organism-based; details: A/Puerto Rico/8/1934(H1N1)
Influenza A virus [14] = experiment: Antiviral activity against Influenza A virus (A/Puerto Rico/8/34(H1N1)) assessed as decrease in lung lesions at 20 mg/kg qd administered intranasally as single dose at 2 hrs post infection measured after 7 days post infection by hematoxylin and eosin staining based microscopic analysis; type: functional, organism-based; details: A/Puerto Rico/8/1934(H1N1)
Influenza A virus [15] = experiment: Antiviral activity against Influenza A virus (A/Puerto Rico/8/34(H1N1)) infected in Balb/c mouse assessed as protection against lethal virus challenge by measuring mouse survival at 5 to 10 mg/kg qd administered intranasally for 7 days starting from 1 day post infection measured for 14 days; type: functional, organism-based; details: A/Puerto Rico/8/1934(H1N1); outline: as §4
Influenza A virus [16] = experiment: as §5, with “bronchial wall thickening in lungs” for “respiratory epithelium desquamation”; type: functional, organism-based; details: A/Puerto Rico/8/1934(H1N1)
Influenza A virus [17] = experiment: Antiviral activity against Influenza A virus (A/Puerto Rico/8/34(H1N1)) infected in MDCK cells assessed as plaque reduction after 72 hrs by toluidine blue staining based method; type: functional, A/Puerto Rico/8/1934(H1N1)
Influenza A virus [18] = experiment: Antiviral activity against Influenza A virus (A/Puerto Rico/8/34(H1N1)) infected in Balb/c mouse assessed as bronchial wall thickening in lungs at 5 mg/kg qd administered intranasally for 7 days starting from 1 day post infection by hematoxylin and eosin staining based microscopic analysis; type: functional, organism-based; details: A/Puerto Rico/8/1934(H1N1)
Influenza A virus [19] = experiment: Antiviral activity against Influenza A virus (A/Anhui/1/2013(H7N9)) expressing A/Puerto Rico/8/34(H1N1) genes infected in MDCK cells assessed as reduction in viral replication after 72 hrs by hemagglutination test; type: functional, organism-based
Influenza A virus [20] = experiment: as §5, with “immune cell infiltration in lungs” for “respiratory epithelium desquamation”; type: functional, organism-based; details: A/Puerto Rico/8/1934(H1N1)
Influenza A virus [21] = experiment: Antiviral activity against Influenza A virus (A/Puerto Rico/8/34(H1N1)) infected in Balb/c mouse assessed as protection against lethal virus challenge by measuring body weight at 5 to 10 mg/kg qd administered intranasally for 7 days starting from 1 day post infection measured for 14 days; type: functional, organism-based; details: A/Puerto Rico/8/1934(H1N1); outline: as §4
Influenza A virus H3N2 [22] = experiment: Induction of viral aggregation in Influenza A virus (A/Moscow/10/99(H3N2)) at 1 mM after 3 hrs by transmission electron microscopic analysis; type: functional, organism-based; details: A/Moscow/10/1999(H3N2)
Outline: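 Virus (10^7 pfu in 150 μL DMEM) incubated at 37 °C for 3 h with 10 μL of 1 mM inhibitor stock in PBS, or without; then processed for transmission electron microscopy.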

Influenza A virus [23] = experiment: Antiviral activity against Influenza A virus (A/Puerto Rico/8/34(H1N1)) infected in Balb/c mouse assessed as protection against lethal virus challenge by measuring mouse survival at 20 mg/kg administered intranasally as single dose at 2 hrs post infection measured up to 9 days post treatment; type: functional, organism-based; details: A/Puerto Rico/8/1934(H1N1); outline: as §4
Influenza A virus [24] = experiment: Antiviral activity against Influenza A virus (A/Puerto Rico/8/34(H1N1)) infected in Balb/c mouse assessed as protection against lethal virus challenge by measuring body weight at 20 mg/kg administered intranasally as single dose at 2 hrs post infection measured up to 9 days post treatment; type: functional, organism-based; details: A/Puerto Rico/8/1934(H1N1); outline: as §4

CC(=O)N[C@H]1[C@H]([C@H](OC(=O)NCCOCCOCCOCc2cn(CC(Cn3cc(COCCOCCOCCNC(=O)O[C@@H]([C@@H]4OC(C(=O)O)=C[C@H](NC(=N)N)[C@H]4NC(C)=O)[C@H](O)CO)nn3)(Cn3cc(COCCOCCOCCNC(=O)O[C@@H]([C@@H]4OC(C(=O)O)=C[C@H](NC(=N)N)[C@H]4NC(C)=O)[C@H](O)CO)nn3)Cn3cc(COCCOCCOCCNC(=O)O[C@@H]([C@@H]4OC(C(=O)O)=C[C@H](NC(=N)N)[C@H]4NC(C)=O)[C@H](O)CO)nn3)nn2)[C@H](O)CO)OC(C(=O)O)=C[C@@H]1NC(=N)N (stereo partly specified)
pIC50 [1]: 8.60 | solubility [2]: Soluble | pKd [3]: 8.66 | pIC50 [4]: 8.21

CC(=O)N[C@H]1[C@H]([C@H](O)[C@H](O)CO)OC(C(=O)O)=C[C@@H]1N=C(N)N [ZANAMIVIR]
Activity (MDCK): Non-Toxic | half-life [5]: 32 min

COCCOCCOCCOCCOCCOCCOCCOCCOCCOCc1cn(CC(Cn2cc(COCCOCCOCCOCCOCCOCCOCCOCCOCCOC)nn2)(Cn2cc(COCCOCCOCCOCCOCCOCCOCCOCCOCCOC)nn2)Cn2cc(COCCOCCOCCOCCOCCOCCOCCOCCOCCOC)nn2)nn1
Activity (MDCK): Non-Toxic | EC50 (Influenza A virus H3N2 [6]): Not Active | Activity [7]: inactive

CC(=O)N[C@@H]1[C@H]([C@@H](OC(=O)NCCOCCOCCOCCOCCOCCOCc2cn(CC(Cn3cc(COCCOCCOCCOCCOCCOCCNC(=O)O[C@@H]([C@@H]4OC(C(=O)O)=C[C@H](NC(=N)N)[C@H]4NC(C)=O)[C@H](O)CO)nn3)(Cn3cc(COCCOCCOCCOCCOCCOCCNC(=O)O[C@@H]([C@@H]4OC(C(=O)O)=C[C@H](NC(=N)N)[C@H]4NC(C)=O)[C@H](O)CO)nn3)Cn3cc(COCCOCCOCCOCCOCCOCCNC(=O)O[C@@H]([C@@H]4OC(C(=O)O)=C[C@H](NC(=N)N)[C@H]4NC(C)=O)[C@H](O)CO)nn3)nn2)[C@H](O)CO)OC(C(=O)O)=C[C@@H]1NC(=N)N (stereo partly specified)
pIC50 [1]: 9.00 | solubility [2]: Soluble | pKd [3]: 8.82 | pIC50 [4]: 8.42

CC(=O)N[C@H]1[C@H]([C@H](OC(=O)NCCOCCOCCOCCOCCOCCOCCOCCOCCOCCOCCOCCOCc2cn(CC(Cn3cc(COCCOCCOCCOCCOCCOCCOCCOCCOCCOCCOCCOCCNC(=O)O[C@@H]([C@@H]4OC(C(=O)O)=C[C@H](NC(=N)N)[C@H]4NC(C)=O)[C@H](O)CO)nn3)(Cn3cc(COCCOCCOCCOCCOCCOCCOCCOCCOCCOCCOCCOCCNC(=O)O[C@@H]([C@@H]4OC(C(=O)O)=C[C@H](NC(=N)N)[C@H]4NC(C)=O)[C@H](O)CO)nn3)Cn3cc(COCCOCCOCCOCCOCCOCCOCCOCCOCCOCCOCCOCCNC(=O)O[C@@H]([C@@H]4OC(C(=O)O)=C[C@H](NC(=N)N)[C@H]4NC(C)=O)[C@H](O)CO)nn3)nn2)[C@H](O)CO)OC(C(=O)O)=C[C@@H]1NC(=N)N (stereo partly specified)
Activity (Influenza A virus [8]): 100% | Activity (Influenza A virus [9]): Active | Activity (Influenza A virus [10]): Active | Activity (Influenza A virus [11]): Active | Activity (Influenza A virus [12]): 100% | pIC50 [1]: 9.10 | Activity (MDCK): Non-Toxic | Activity (Influenza A virus [13]): Active | solubility [2]: Soluble | Activity (Influenza A virus [14]): Active | Activity (Influenza A virus [15]): Active | Activity (Influenza A virus [16]): Active | half-life [5]: 72 min | Activity (Influenza A virus [17]): <4 nM | pEC50 (Influenza A virus H3N2 [6]): 8.46 | Activity (Influenza A virus [18]): Active | pEC50 (Influenza A virus [19]): 8.92 | Activity (Influenza A virus [20]): Active | pIC50 [4]: 8.55 | Activity (Influenza A virus [21]): Active | Activity (Influenza A virus H3N2 [22]): inactive

CCC(CC)O[C@@H]1C=C(C(=O)O)C[C@H](N)[C@H]1NC(C)=O [OSELTAMIVIR CARBOXYLATE]
pIC50 [1]: 9.10 | Activity (MDCK): Non-Toxic | pEC50 (Influenza A virus H3N2 [6]): 8.15 | pEC50 (Influenza A virus [19]): 7.91 | pIC50 [4]: 9.40

CC(=O)N[C@H]1[C@H]([C@H](O)[C@H](O)CO)OC(C(=O)O)=C[C@@H]1NC(=N)N [ZANAMIVIR]
Activity (Influenza A virus [9]): inactive | Activity (Influenza A virus [10]): inactive | Activity (Influenza A virus [11]): inactive | pIC50 [1]: 8.82 | Activity (Influenza A virus [13]): inactive | Activity (Influenza A virus [14]): inactive | Activity (Influenza A virus [15]): Active | Activity (Influenza A virus [16]): inactive | pEC50 (Influenza A virus H3N2 [6]): 7.75 | Activity (Influenza A virus [18]): inactive | Activity (Influenza A virus [23]): inactive | pKd [3]: 8.96 | Activity (Influenza A virus [24]): inactive | pEC50 (Influenza A virus [19]): 8.21 | Activity (Influenza A virus [20]): inactive | pIC50 [4]: 8.52 | Activity (Influenza A virus [21]): Active
